# Measurements published in ChEMBL document CHEMBL1155063 (Bioorg Med Chem, 2008).
# Columns and labels:
# [1] = molecular target: T1, Telomerase reverse transcriptase (Homo sapiens, UniProt O14746); test: Effect on human TERT expressed in H1299 cells at 1 uM after 24 hrs by SEAP assay relative to control
# [2] = molecular target: T1, Telomerase reverse transcriptase; test: Effect on human TERT expressed in BJ1 cells at 1 uM after 24 hrs by SEAP assay realtive to control; details: BJ
# [3] = molecular target: T1, Telomerase reverse transcriptase; test: Effect on human TERT expressed in H1299 cells at 10 uM after 24 hrs by SEAP assay relative to control
# [4] = Cytotoxicity against human TERT immortalized BJ1 cells at 100 uM after 48 hrs by MTT assay relative to control; format: cell-based, BJ
# Outline: (§1)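 hTERT-immortalized BJ1 fibroblasts were grown in DMEM with 10% FCS, 1 mM pyruvate and 4 mM […]. Cells (about 2 × 10^3 per well) were seeded and held 24 h at 37 °C. Compounds were freshly dissolved in DMSO, diluted into medium and left on the cells 48 h. MTT was added for 4 h, then SDS/DMF lysis buffer for 16 h. Absorbance was read at 550 nm and expressed relative to untreated cells (100%).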
# [5] = molecular target: T1, Telomerase reverse transcriptase; test: Effect on human TERT expressed in BJ1 cells at 100 uM after 24 hrs by SEAP assay relative to control; details: BJ
# [6] = Cell viability of human H1299 cells at 1 uM after 48 hrs by MTT assay relative to control; details: NCI-H1299, 48 h
# [7] = molecular target: T1, Telomerase reverse transcriptase; test: Effect on human TERT expressed in H1299 cells at 100 uM after 24 hrs by SEAP assay relative to control
# [8] = Cytotoxicity against human TERT immortalized BJ1 cells at 1 uM after 48 hrs by MTT assay relative to control; format: cell-based, BJ
# Outline: as §1
# [9] = Cytotoxicity against human H1299 cells at 10 uM after 48 hrs by MTT assay realtive to control; format: functional; details: NCI-H1299, 48 h
# Outline: (§2)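 H1299 non-small-cell lung cells were kept in RPMI 1640 with 10% FBS and penicillin/streptomycin at 37 °C under 5% CO2. About 2 × 10^3 cells per well were pre-incubated for 24 h. Compound was added from freshly made DMSO solution diluted in complete medium and left for 48 h. MTT was then added for 4 h at 37 °C, followed by 20% SDS/50% DMF lysis buffer for 16 h at 37 °C, and absorbance read at 550 nm.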
# [10] = Cytotoxicity against human H1299 cells at 100 uM after 48 hrs by MTT assay realtive to control; format: functional; details: NCI-H1299, 48 h
# Outline: as §2
# [11] = Cytotoxicity against human TERT immortalized BJ1 cells at 10 uM after 48 hrs by MTT assay relative to control; format: cell-based, BJ
# Outline: as §1
# [12] = molecular target: T1, Telomerase reverse transcriptase; test: Effect on human TERT expressed in BJ1 cells at 10 uM after 24 hrs by SEAP assay relative to control; details: BJ
# T1 sequence (O14746 whole entry): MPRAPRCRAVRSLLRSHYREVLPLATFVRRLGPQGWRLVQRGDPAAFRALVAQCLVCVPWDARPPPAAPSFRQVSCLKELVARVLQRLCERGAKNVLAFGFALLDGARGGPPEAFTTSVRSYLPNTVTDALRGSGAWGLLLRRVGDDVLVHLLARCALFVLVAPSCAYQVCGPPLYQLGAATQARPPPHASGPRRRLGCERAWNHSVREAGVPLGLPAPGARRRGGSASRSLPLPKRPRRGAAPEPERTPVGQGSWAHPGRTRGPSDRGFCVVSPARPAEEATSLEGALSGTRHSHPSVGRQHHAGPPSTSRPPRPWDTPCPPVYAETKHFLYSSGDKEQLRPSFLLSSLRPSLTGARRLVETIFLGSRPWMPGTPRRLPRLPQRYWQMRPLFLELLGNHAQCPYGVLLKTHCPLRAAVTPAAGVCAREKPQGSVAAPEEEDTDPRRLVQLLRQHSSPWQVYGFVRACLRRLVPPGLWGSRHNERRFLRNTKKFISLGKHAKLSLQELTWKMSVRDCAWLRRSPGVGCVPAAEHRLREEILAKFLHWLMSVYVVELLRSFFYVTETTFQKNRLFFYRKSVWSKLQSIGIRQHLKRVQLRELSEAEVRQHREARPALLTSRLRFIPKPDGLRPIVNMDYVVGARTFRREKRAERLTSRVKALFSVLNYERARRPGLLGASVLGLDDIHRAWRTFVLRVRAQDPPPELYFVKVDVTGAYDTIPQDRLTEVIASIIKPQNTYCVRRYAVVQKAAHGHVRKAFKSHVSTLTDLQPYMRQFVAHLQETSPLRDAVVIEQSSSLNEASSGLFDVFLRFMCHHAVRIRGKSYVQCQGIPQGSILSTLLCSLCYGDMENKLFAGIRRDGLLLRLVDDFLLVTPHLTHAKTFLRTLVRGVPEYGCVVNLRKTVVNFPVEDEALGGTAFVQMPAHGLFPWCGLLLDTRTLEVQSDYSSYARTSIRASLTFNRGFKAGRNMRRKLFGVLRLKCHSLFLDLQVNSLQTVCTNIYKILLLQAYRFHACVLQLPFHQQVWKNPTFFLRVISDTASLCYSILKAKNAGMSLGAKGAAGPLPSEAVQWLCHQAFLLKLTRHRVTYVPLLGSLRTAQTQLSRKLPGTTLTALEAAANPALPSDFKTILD
SMILES,residual activity [1],residual activity [2],residual activity [3],residual activity [5],residual activity [7],residual activity [12],"viability at 48 h, 100 µM [4]",cell viability at 1 µM [6],"viability at 48 h, 1 µM [8]",viability at 10 µM [9],viability at 100 µM [10],"viability at 48 h, 10 µM [11]"
O=C1c2ccc(NC(=O)C3CCCC3)cc2C(=O)c2cc(NC(=O)C3CCCC3)ccc21,83%,137%,87%,108%,85%,130%,58%,91%,77%,77%,42%,68%
O=C(Cc1ccccc1)Nc1ccc2c(c1)C(=O)c1cc(NC(=O)Cc3ccccc3)ccc1C2=O,97%,85%,91%,40%,80%,79%,86%,106%,93%,96%,75%,80%
O=C(CN1CCCC1)Nc1ccc2c(c1)C(=O)c1cc(NC(=O)CN3CCCC3)ccc1C2=O,88%,,48%,,30%,,39%,99%,99%,52%,23%,60%
CN1CCN(CCC(=O)Nc2ccc3c(c2)C(=O)c2cc(NC(=O)CCN4CCN(C)CC4)ccc2C3=O)CC1,75%,,52%,,21%,138%,61%,95%,95%,80%,39%,80%
O=C(CN1CCNCC1)Nc1ccc2c(c1)C(=O)c1cc(NC(=O)CN3CCNCC3)ccc1C2=O,89%,,72%,,60%,,76%,88%,88%,85%,88%,85%
CN1CCN(CC(=O)Nc2ccc3c(c2)C(=O)c2cc(NC(=O)CN4CCN(C)CC4)ccc2C3=O)CC1,76%,61%,50%,97%,23%,68%,47%,90%,86%,71%,37%,69%
Nc1ccc2c(c1)C(=O)c1cc(N)ccc1C2=O,87%,,75%,,63%,,80%,90%,95%,80%,65%,83%
O=C1c2ccc([N+](=O)[O-])cc2C(=O)c2cc([N+](=O)[O-])ccc21,87%,55%,85%,65%,62%,60%,86%,97%,91%,95%,69%,91%
O=C(Nc1ccc2c(c1)C(=O)c1cc(NC(=O)c3ccccc3)ccc1C2=O)c1ccccc1,104%,,92%,36%,85%,72%,97%,71%,92%,47%,41%,85%

# Second part, led by results:
residual activity [1],residual activity [2],residual activity [3],residual activity [5],residual activity [7],residual activity [12],SMILES,"viability at 48 h, 100 µM [4]",cell viability at 1 µM [6],"viability at 48 h, 1 µM [8]",viability at 10 µM [9],viability at 100 µM [10],"viability at 48 h, 10 µM [11]"
72%,,40%,135%,36%,69%,O=C(CCl)Nc1ccc2c(c1)C(=O)c1cc(NC(=O)CCl)ccc1C2=O,88%,58%,105%,5%,1%,89%
73%,83%,38%,40%,26%,44%,CC(C)CNCC(=O)Nc1ccc2c(c1)C(=O)c1cc(NC(=O)CNCC(C)C)ccc1C2=O,39%,108%,107%,39%,11%,37%
73%,79%,28%,45%,21%,55%,CC(C)NCC(=O)Nc1ccc2c(c1)C(=O)c1cc(NC(=O)CNC(C)C)ccc1C2=O,39%,78%,89%,26%,6%,41%
94%,,94%,,87%,,O=C(CCCl)Nc1ccc2c(c1)C(=O)c1cc(NC(=O)CCCl)ccc1C2=O,39%,77%,77%,44%,29%,65%
60%,90%,35%,17%,34%,41%,CCNCC(=O)Nc1ccc2c(c1)C(=O)c1cc(NC(=O)CNCC)ccc1C2=O,37%,52%,72%,24%,3%,56%
90%,26%,61%,116%,37%,131%,CCN(CC)CC(=O)Nc1ccc2c(c1)C(=O)c1cc(NC(=O)CN(CC)CC)ccc1C2=O,50%,101%,116%,47%,25%,67%
73%,,44%,,24%,,CCCNCC(=O)Nc1ccc2c(c1)C(=O)c1cc(NC(=O)CNCCC)ccc1C2=O,42%,89%,96%,54%,14%,44%
56%,88%,33%,111%,22%,95%,CCCCNCCC(=O)Nc1ccc2c(c1)C(=O)c1cc(NC(=O)CCNCCCC)ccc1C2=O,40%,82%,80%,52%,14%,70%
90%,,83%,,83%,,CCCC(=O)Nc1ccc2c(c1)C(=O)c1cc(NC(=O)CCC)ccc1C2=O,50%,93%,84%,59%,40%,51%
77%,27%,26%,80%,20%,24%,CCCCNCC(=O)Nc1ccc2c(c1)C(=O)c1cc(NC(=O)CNCCCC)ccc1C2=O,43%,91%,103%,17%,15%,41%
